Experimental data taken from ChEMBL document CHEMBL1122623, “Activities of morphinone and N-(cyclopropylmethyl)normorphinone at opioid receptors” (J Med Chem, 1984).
“And” between values parts separate entries of the source, which are not always exact repeats. Equal values may be shown once. The source made the active and inactive calls. No cut-off for these calls is given here.

How the values were obtained:
Assay type in all cases: functional
Mus musculus [1] = species: Mus musculus; assay: Antagonist activity in mouse vas deferens preparation.
Cavia porcellus = species: Cavia porcellus; assay: Agonist activity in guinea pig ileum preparation
How it was run: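 Electrically stimulated guinea pig ileum. Agonist IC50 is derived from concentration-response curves, with the number of experiments noted for each. In a separate run, tissue is depleted of functional μ receptors by preincubation with β-FNA before the agonist curve is repeated.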

Mus musculus [2] = assay: Analgesic activity by tail-flick procedure, after intracerebroventricular administration in mice. Compound is inactive at 10 nmol/mouse
Mus musculus [3] = assay: Mice were intracerebroventricularly injected with 10 nmol and challenged with a 10 mg/kg subcutaneous dose of morphine sulfate; percentage of animals exhibiting analgesia was reported, after 24 hr
Mus musculus [4] = assay: Mice were intracerebroventricularly injected with 10 nmol and challenged with a 10 mg/kg subcutaneous dose of morphine sulfate; percentage of animals exhibiting analgesia was reported, after 2 hr
[5] = Irreversible antagonist activity is measured from the ratio of agonist activity (IC50) to that of the control (ethylketazocine).
How it was run: (§1)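 Electrically stimulated guinea pig ileum or mouse vas deferens. Tissue is incubated 30 min with 200 nM compound, then washed 20 times. […] Number of experiments is noted.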

[6] = Irreversible antagonist activity is measured from the ratio of agonist activity (IC50) to that of the control (morphine).; how it was run: as §1
Mus musculus [7] = assay: Mice were intracerebroventricularly injected with 10 nmol and challenged with a 10 mg/kg subcutaneous dose of morphine sulfate; percentage of animals exhibiting analgesia was reported, after 0.5 hr
Mus musculus [8] = assay: analgesic activity by tail-flick procedure, after intracerebroventricular administration in mice; Compound is inactive at 10 nmol/mouse
Mus musculus [9] = assay: Analgesic activity, 30 min after subcutaneous administration of the compound, in mice

Structure (SMILES) | IC50 (Mus musculus [1]) | IC50 (Cavia porcellus) | Dose (Mus musculus [3]) | Dose (Mus musculus [4]) | Ratio [5] | also measured
CC(C)C[C@@H](NC(=O)[C@H](Cc1ccccc1)NC(=O)CNC(=O)[C@@H](C)NC(=O)[C@@H](N)Cc1ccc(O)cc1)C(=O)O [DADLE] | 0.22 nM | – | – | – | – | –
CN1CCC23c4c5ccc(O)c4O[C@H]2C(=O)C=CC3C1C5 (some centres not stated) | 47 nM | 108 nM | 67% | 80% | 0.92 | ED50 (Mus musculus [2]): 11.1 nM mouse-1; Ratio [6]: 0.67 and 0.68
O=C1C=CC2C3Cc4ccc(O)c5c4C2(CCN3CC2CC2)[C@H]1O5 (some centres not stated) | 300 nM | 300 nM | 67% | 60% | 0.82 | Dose (Mus musculus [7]): 10%; ED50 (Mus musculus [8]): inactive
CN1CC[C@]23c4c5ccc(O)c4O[C@H]2[C@@H](O)C=C[C@H]3[C@H]1C5 [MORPHINE] | – | – | – | – | – | ED50 (Mus musculus [9]): 2.8 nM mouse-1
CCOc1ccc2c(c1)C1(C)CCN(CC3CC3)C(C2=O)C1C (configuration not stated) [ETHYLKETAZOCINE] | – | 1.6 nM | – | – | – | –
